# Reference: ChEMBL document CHEMBL1124031, “6-[18F]fluorometaraminol: a radiotracer for in vivo mapping of adrenergic nerves of the heart” (J Med Chem, 1988)
# What was measured:
# Rattus norvegicus [1] = species: Rattus norvegicus; assay: Desmethylimipramine blockade of compound with [3H]NE as radiotracer, and percentage change was measured in rat blood; format: functional
# Method in brief: (§1)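 Comparison study with [3H]NE (levo-[7-3H], 15–20 Ci/mmol) as tracer in female Sprague–Dawley rats (230–290 g). Rats were pretreated with DMI·HCl 10 mg/kg ip, or an equal volume of saline ip, 30 min before iv tracer. Value is the percent change in tissue tracer concentration versus saline controls; five rats per group.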
# Rattus norvegicus [2] = species: Rattus norvegicus; assay: Desmethylimipramine blockade of compound with [3H]NE as radiotracer, and percentage change was measured in rat spleen; format: functional; method in brief: as §1
# Rattus norvegicus [3] = species: Rattus norvegicus; assay: Concentration of compound in right atrium of rats, pretreated with desmethylimipramine, assessed using [18F]- as radiotracer;Dose/g; format: ADME, organism-based, Cardiac atrium; conditions: in vivo
# Method in brief: (§2)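 Female Sprague–Dawley rats (230–290 g) got DMI·HCl 10 mg/kg ip, or an equal volume of saline ip for controls, 30 min before iv [18F] tracer (5 µCi). Killed 1.5 h after tracer. Duplicate tissue samples were weighed and gamma counted. Values are decay-corrected % dose/g normalized to 250 g body weight, mean ± SEM, four rats per group.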
# Rattus norvegicus [4] = species: Rattus norvegicus; assay: Concentration of compound in left ventricle of rats, pretreated with desmethylimipramine, assessed using [18F]- as radiotracer;Dose/g; format: ADME, organism-based, Heart left ventricle; conditions: in vivo; method in brief: as §2
# Rattus norvegicus [5] = species: Rattus norvegicus; assay: Concentration of compound in right ventricle of rats, pretreated with desmethylimipramine, assessed using [18F]- as radiotracer;Dose/g; format: ADME, organism-based, Heart right ventricle; conditions: in vivo; method in brief: as §2
# Rattus norvegicus [6] = species: Rattus norvegicus; assay: Desmethylimipramine blockade of compound with [3H]NE as radiotracer, and percentage change was measured in rat right atrium; format: functional, Cardiac atrium; method in brief: as §1
# Rattus norvegicus [7] = species: Rattus norvegicus; assay: Concentration of compound in liver of rats, pretreated with desmethylimipramine, assessed using [18F]- as radiotracer;Dose/g; format: ADME, organism-based; conditions: in vivo; method in brief: as §2
# Rattus norvegicus [8] = species: Rattus norvegicus; assay: Desmethylimipramine blockade of compound with [3H]-NE as radiotracer, and percentage change was measured in rat left ventricle; format: functional, Heart left ventricle; method in brief: as §1
# Rattus norvegicus [9] = species: Rattus norvegicus; assay: Desmethylimipramine blockade of compound with [3H]NE as radiotracer, and percentage change was measured in rat right ventricle; format: functional, Heart right ventricle; method in brief: as §1
# Rattus norvegicus [10] = species: Rattus norvegicus; assay: Concentration of compound in left atrium of rats, pretreated with desmethylimipramine, assessed using [18F]- as radiotracer;Dose/g; format: ADME, organism-based, Cardiac atrium; conditions: in vivo; method in brief: as §2
# Rattus norvegicus [11] = species: Rattus norvegicus; assay: Desmethylimipramine blockade of compound with [3H]NE as radiotracer, and percentage change was measured in rat left atrium; format: functional, Cardiac atrium; method in brief: as §1
# Rattus norvegicus [12] = species: Rattus norvegicus; assay: Concentration of compound in blood of rats, pretreated with desmethylimipramine, assessed using [18F]- as radiotracer;Dose/g; format: ADME, organism-based; conditions: in vivo; method in brief: as §2
# Rattus norvegicus [13] = species: Rattus norvegicus; assay: Concentration of compound in spleen of rats, pretreated with desmethylimipramine, assessed using [18F]- as radiotracer;Dose/g; format: ADME, organism-based; conditions: in vivo; method in brief: as §2
smiles,measurement,setting,value
CC(N)C(O)c1cc(O)ccc1F (stereo not drawn),Change,Rattus norvegicus [1],55%
same,Change,Rattus norvegicus [2],-86%
same,Dose,Rattus norvegicus [3],0.24%
same,Dose,Rattus norvegicus [4],0.15%
same,Dose,Rattus norvegicus [5],0.2%
same,Change,Rattus norvegicus [6],-95%
same,Dose,Rattus norvegicus [7],0.77%
same,Change,Rattus norvegicus [8],-97%
same,Change,Rattus norvegicus [9],-96%
same,Dose,Rattus norvegicus [10],0.24%
same,Change,Rattus norvegicus [11],-95%
same,Dose,Rattus norvegicus [12],0.12%
same,Dose,Rattus norvegicus [13],0.2%
